Laboratory results from ChEMBL document CHEMBL3352043, “Discovery of small-molecule inhibitors selectively targeting the DNA-binding domain of the human androgen receptor” (J Med Chem, 2014).
The source made the active and inactive calls.

Key:
[1] = target: T1, Progesterone receptor (Homo sapiens) (UniProt P06401); assay: Inhibition of progesterone receptor (unknown origin) transcriptional activity at […]
T1 sequence (whole entry): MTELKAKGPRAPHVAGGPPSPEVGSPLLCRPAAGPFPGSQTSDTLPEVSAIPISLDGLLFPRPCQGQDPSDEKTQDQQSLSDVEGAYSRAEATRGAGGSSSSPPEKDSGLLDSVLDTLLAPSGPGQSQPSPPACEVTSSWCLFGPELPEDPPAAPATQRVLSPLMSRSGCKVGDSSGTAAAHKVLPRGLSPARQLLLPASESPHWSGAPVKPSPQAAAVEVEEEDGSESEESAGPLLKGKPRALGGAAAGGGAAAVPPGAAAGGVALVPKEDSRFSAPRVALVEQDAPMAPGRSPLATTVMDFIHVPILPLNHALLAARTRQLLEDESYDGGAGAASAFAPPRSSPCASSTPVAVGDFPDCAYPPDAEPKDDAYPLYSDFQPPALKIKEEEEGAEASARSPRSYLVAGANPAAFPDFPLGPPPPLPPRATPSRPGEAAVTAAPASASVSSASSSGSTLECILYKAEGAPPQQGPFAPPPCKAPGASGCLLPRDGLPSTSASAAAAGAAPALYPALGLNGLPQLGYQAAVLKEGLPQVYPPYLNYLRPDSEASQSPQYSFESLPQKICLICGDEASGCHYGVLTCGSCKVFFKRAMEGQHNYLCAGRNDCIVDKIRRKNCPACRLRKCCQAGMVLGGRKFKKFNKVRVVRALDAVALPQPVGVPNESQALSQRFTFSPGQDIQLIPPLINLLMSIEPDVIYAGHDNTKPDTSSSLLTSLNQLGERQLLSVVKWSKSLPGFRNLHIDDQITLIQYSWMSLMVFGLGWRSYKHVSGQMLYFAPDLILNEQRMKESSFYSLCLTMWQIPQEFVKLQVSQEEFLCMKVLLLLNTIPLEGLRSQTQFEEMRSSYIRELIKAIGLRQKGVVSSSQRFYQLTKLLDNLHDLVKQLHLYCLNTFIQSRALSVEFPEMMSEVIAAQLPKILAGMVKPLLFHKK
Outline: (§1)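 PC3 cells were starved 5 days in RPMI 1640 with 5% charcoal-stripped serum. They were cotransfected with GR or PR plasmid plus 50 ng ARR3tk-luciferase, and 48 h later treated with compound for 24 h. Stimulation was 1 nM dexamethasone (GR) or progesterone (PR). Luciferase luminescence was read from cell lysates.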

[2] = test system: T2, Androgen receptor (Homo sapiens), P10275 [Y594D]; assay: Inhibition of human androgen receptor Y594D mutant expressed in human PC3 cells assessed as inhibition of transcription activity after 24 hrs by luciferase reporter gene assay; assay type: cell-based; settings: PC-3
T2 sequence (whole entry): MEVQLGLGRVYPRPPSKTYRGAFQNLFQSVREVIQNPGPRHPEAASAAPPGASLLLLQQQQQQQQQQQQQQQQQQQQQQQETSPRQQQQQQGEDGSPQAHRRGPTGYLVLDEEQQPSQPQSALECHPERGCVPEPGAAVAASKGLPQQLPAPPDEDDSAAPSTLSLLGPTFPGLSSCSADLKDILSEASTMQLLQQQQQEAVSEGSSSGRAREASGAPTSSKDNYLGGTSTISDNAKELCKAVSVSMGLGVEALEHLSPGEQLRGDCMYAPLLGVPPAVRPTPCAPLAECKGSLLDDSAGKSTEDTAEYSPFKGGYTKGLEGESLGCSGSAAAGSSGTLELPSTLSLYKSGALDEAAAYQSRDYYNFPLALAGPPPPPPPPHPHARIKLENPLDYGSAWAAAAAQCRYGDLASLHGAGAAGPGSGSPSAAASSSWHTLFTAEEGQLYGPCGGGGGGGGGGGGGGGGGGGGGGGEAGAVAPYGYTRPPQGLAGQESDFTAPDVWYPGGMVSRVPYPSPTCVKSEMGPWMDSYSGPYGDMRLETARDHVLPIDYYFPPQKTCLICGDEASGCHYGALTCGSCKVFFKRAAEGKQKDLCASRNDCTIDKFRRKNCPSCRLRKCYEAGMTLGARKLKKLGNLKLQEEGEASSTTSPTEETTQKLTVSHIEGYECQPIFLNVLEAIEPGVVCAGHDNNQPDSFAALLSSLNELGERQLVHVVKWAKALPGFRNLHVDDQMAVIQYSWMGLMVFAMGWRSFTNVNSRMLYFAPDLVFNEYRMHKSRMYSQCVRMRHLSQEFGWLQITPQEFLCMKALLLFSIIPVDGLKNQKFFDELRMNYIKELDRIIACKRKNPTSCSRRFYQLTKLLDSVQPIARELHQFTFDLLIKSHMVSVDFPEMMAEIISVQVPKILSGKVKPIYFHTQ
Outline: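 PC3 cells were starved 5 days in RPMI 1640 with 5% charcoal-stripped serum and seeded at 5000 cells/well. After 24 h they were cotransfected with AR-V7 or hAR mutant plasmid plus 50 ng ARR3tk-luciferase. At 48 h post-transfection, compounds were added for 24 h with 0.1 nM R1881. Luminescence was read from passive-lysis-buffer lysates; mutant tests used 10 μM.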

[3] = target: T3, Glucocorticoid receptor (Homo sapiens) (UniProt P04150); assay: Inhibition of glucocorticoid receptor (unknown origin) transcriptional activity at […]; outline: as §1
T3 sequence (whole entry): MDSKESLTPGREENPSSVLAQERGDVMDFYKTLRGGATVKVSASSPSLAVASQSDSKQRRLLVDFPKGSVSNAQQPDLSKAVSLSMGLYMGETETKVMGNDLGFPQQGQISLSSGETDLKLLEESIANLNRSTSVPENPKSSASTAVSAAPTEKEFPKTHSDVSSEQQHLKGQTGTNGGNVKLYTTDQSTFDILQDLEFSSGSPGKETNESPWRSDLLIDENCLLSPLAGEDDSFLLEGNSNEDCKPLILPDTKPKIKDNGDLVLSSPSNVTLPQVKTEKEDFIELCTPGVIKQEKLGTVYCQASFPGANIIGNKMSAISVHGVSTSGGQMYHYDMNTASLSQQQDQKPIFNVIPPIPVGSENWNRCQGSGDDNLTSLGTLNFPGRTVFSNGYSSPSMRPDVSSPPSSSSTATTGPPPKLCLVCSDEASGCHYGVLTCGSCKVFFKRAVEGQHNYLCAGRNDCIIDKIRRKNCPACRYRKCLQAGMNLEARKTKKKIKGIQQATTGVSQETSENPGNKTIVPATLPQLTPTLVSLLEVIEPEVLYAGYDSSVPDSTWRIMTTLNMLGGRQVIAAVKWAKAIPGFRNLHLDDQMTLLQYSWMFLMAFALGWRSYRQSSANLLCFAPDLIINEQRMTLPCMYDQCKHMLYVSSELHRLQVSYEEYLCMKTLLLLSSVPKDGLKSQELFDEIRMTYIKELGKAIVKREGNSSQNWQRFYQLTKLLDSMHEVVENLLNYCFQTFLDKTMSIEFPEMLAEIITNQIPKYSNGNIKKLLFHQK

Measured: inhibition

c1ccc(-c2csc(N3CCOCC3)n2)cc1
inactive: all assays above

Brc1ncn(-c2csc(N3CCOCC3)n2)c1Br
inactive: all assays above
